Source: ChEMBL document CHEMBL3872252, “New bithiazolyl hydrazones: Novel synthesis, characterization and antitubercular evaluation” (Bioorg Med Chem Lett, 2017)
Converted amounts (≈) assume the structure as drawn.

Legend:
[1] = Selectivity index, ratio of GI50 for human THP1 cells to MIC90 for Mycobacterium bovis BCG ATCC 35743 active stage; assay type: toxicity, cell-based, THP-1; details: read-out: Selectivity Index
In short: (§1)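 Cytotoxicity was measured on human MCF-7, HCT116 and THP-1 cells by MTT assay, with paclitaxel as reference. GI50 is the concentration inhibiting 50% of cell growth. The selectivity index is GI50 for the given cell line divided by MIC90 for the given mycobacterial strain and stage.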

[2] = system: Escherichia coli; experiment: Antibacterial activity against Escherichia coli; assay type: functional
[3] = Selectivity index, ratio of GI50 for human MCF7 cells to MIC90 for Mycobacterium bovis BCG ATCC 35743 active stage; assay type: toxicity, cell-based; details: read-out: Selectivity Index; in short: as §1
[4] = system: Pseudomonas aeruginosa; experiment: Growth inhibition of Pseudomonas aeruginosa at 30 ug/ml; assay type: functional; details: read-out: GI
[5] = system: Escherichia coli; experiment: Growth inhibition of Escherichia coli at 30 ug/ml; assay type: functional; details: read-out: GI
[6] = Selectivity index, ratio of GI50 for human HCT116 cells to MIC90 for Mycobacterium bovis BCG ATCC 35743 active stage; assay type: toxicity, cell-based, HCT-116; details: read-out: Selectivity Index; in short: as §1
[7] = system: Staphylococcus aureus; experiment: Growth inhibition of Staphylococcus aureus at 3 ug/ml; assay type: functional; details: read-out: GI
In short: (§2)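 Screened against Gram-negative E. coli and P. aeruginosa and Gram-positive S. aureus and B. subtilis. Compound was tested at 3 µg/ml, and the read-out is percent growth inhibition.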

[8] = Antitubercular activity against Mycobacterium bovis BCG ATCC 35743 dormant stage measured on day 12 by nitrate reductase based two-fold dilution assay; assay type: functional, Mycobacterium bovis BCG str. ATCC 35743; details: Mycobacterium tuberculosis variant bovis BCG, ATCC 35743, 288 h
[9] = Antitubercular activity against Mycobacterium tuberculosis H37Ra ATCC 25177 active stage infected in human THP1 cells measured on day 8 by nitrate reductase assay; assay type: functional, THP-1; details: ATCC 25177, 192 h
[10] = Cytotoxicity against human MCF7 cells by MTT assay; assay type: toxicity, cell-based
[11] = Selectivity index, ratio of GI50 for human THP1 cells to MIC90 for Mycobacterium tuberculosis H37Ra ATCC 25177 active stage; assay type: toxicity, cell-based, THP-1; details: read-out: Selectivity Index; in short: as §1
[12] = Selectivity index, ratio of GI50 for human MCF7 cells to MIC90 for Mycobacterium bovis BCG ATCC 35743 dormant stage; assay type: toxicity, cell-based; details: read-out: Selectivity Index
In short: (§3)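 Cytotoxicity was measured on human MCF-7, HCT116 and THP-1 cells by MTT assay, with paclitaxel as reference. The selectivity index is GI50 for the given cell line divided by MIC90 for the given mycobacterial strain and stage.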

[13] = system: Escherichia coli; experiment: Growth inhibition of Escherichia coli at 3 ug/ml; assay type: functional; details: read-out: GI; in short: as §2
[14] = system: Escherichia coli; experiment: Growth inhibition of Escherichia coli at 10 ug/ml; assay type: functional; details: read-out: GI
[15] = system: Bacillus subtilis; experiment: Growth inhibition of Bacillus subtilis at 3 ug/ml; assay type: functional; details: read-out: GI; in short: as §2
[16] = system: Pseudomonas aeruginosa; experiment: Growth inhibition of Pseudomonas aeruginosa at 3 ug/ml; assay type: functional; details: read-out: GI; in short: as §2
[17] = Selectivity index, ratio of GI50 for human THP1 cells to MIC90 for Mycobacterium tuberculosis H37Ra ATCC 25177 dormant stage; assay type: toxicity, cell-based, THP-1; details: read-out: Selectivity Index; in short: as §3
[18] = system: Bacillus subtilis; experiment: Growth inhibition of Bacillus subtilis at 10 ug/ml; assay type: functional; details: read-out: GI
[19] = Antitubercular activity against Mycobacterium tuberculosis H37Ra ATCC 25177 active stage measured on day 8 by XTT reduction menadione based two-fold dilution assay; assay type: functional; details: ATCC 25177, 192 h
In short: (§4)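 M. tuberculosis H37Ra ATCC 25177 was exposed to 0.7–100 μg/mL in two-fold steps (0.7, 1.5, 3.1 … 100). Active stage was read after 8 days and dormant stage after 12 days of incubation. Inhibition was read by XTT reduction menadione assay (XRMA), absorbance 470 nm. MIC90 is the concentration giving ≥90% inhibition (µg/mL).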

[20] = system: Pseudomonas aeruginosa; experiment: Growth inhibition of Pseudomonas aeruginosa at 10 ug/ml; assay type: functional; details: read-out: GI
[21] = system: Staphylococcus aureus; experiment: Growth inhibition of Staphylococcus aureus at 10 ug/ml; assay type: functional; details: read-out: GI
[22] = system: Bacillus subtilis; experiment: Growth inhibition of Bacillus subtilis at 30 ug/ml; assay type: functional; details: read-out: GI
[23] = Selectivity index, ratio of GI50 for human HCT116 cells to MIC90 for Mycobacterium tuberculosis H37Ra ATCC 25177 active stage; assay type: toxicity, cell-based, HCT-116; details: read-out: Selectivity Index; in short: as §1
[24] = Cytotoxicity against human THP1 cells by MTT assay; assay type: toxicity, cell-based, THP-1
[25] = Selectivity index, ratio of GI50 for human HCT116 cells to MIC90 for Mycobacterium bovis BCG ATCC 35743 dormant stage; assay type: toxicity, cell-based, HCT-116; details: read-out: Selectivity Index; in short: as §3
[26] = Selectivity index, ratio of GI50 for human HCT116 cells to MIC90 for Mycobacterium tuberculosis H37Ra ATCC 25177 dormant stage; assay type: toxicity, cell-based, HCT-116; details: read-out: Selectivity Index; in short: as §3
[27] = system: Pseudomonas aeruginosa; experiment: Antibacterial activity against Pseudomonas aeruginosa; assay type: functional
[28] = Selectivity index, ratio of GI50 for human THP1 cells to MIC90 for Mycobacterium bovis BCG ATCC 35743 dormant stage; assay type: toxicity, cell-based, THP-1; details: read-out: Selectivity Index; in short: as §3
[29] = Antitubercular activity against Mycobacterium bovis BCG ATCC 35743 active stage measured on day 8 by nitrate reductase based two-fold dilution assay; assay type: functional, Mycobacterium bovis BCG str. ATCC 35743; details: Mycobacterium tuberculosis variant bovis BCG, ATCC 35743, 192 h
[30] = Antitubercular activity against Mycobacterium tuberculosis H37Ra ATCC 25177 dormant stage measured on day 12 by XTT reduction menadione based two-fold dilution assay; assay type: functional; details: ATCC 25177, 288 h; in short: as §4
[31] = system: Staphylococcus aureus; experiment: Antibacterial activity against Staphylococcus aureus; assay type: functional
[32] = Selectivity index, ratio of GI50 for human MCF7 cells to MIC90 for Mycobacterium tuberculosis H37Ra ATCC 25177 dormant stage; assay type: toxicity, cell-based; details: read-out: Selectivity Index; in short: as §3
[33] = Antitubercular activity against Mycobacterium tuberculosis H37Ra ATCC 25177 dormant stage infected in human THP1 cells measured on day 12 by nitrate reductase assay; assay type: functional, THP-1; details: ATCC 25177, 288 h
[34] = system: Bacillus subtilis; experiment: Antibacterial activity against Bacillus subtilis; assay type: functional
[35] = system: Staphylococcus aureus; experiment: Growth inhibition of Staphylococcus aureus at 30 ug/ml; assay type: functional; details: read-out: GI
[36] = Selectivity index, ratio of GI50 for human MCF7 cells to MIC90 for Mycobacterium tuberculosis H37Ra ATCC 25177 active stage; assay type: toxicity, cell-based; details: read-out: Selectivity Index; in short: as §1
[37] = Cytotoxicity against human HCT116 cells by MTT assay; assay type: toxicity, cell-based, HCT-116

## COc1ccc(-c2csc(N/N=C(\C)c3sc(-c4ccccc4)nc3C)n2)cc1
[1]
  selectivity ratio: 7
[2]
  MIC: > 30 µg/mL
[3]
  selectivity ratio: 7
[4]
  inhibition of growth at 30 µg/mL: 85%
[5]
  inhibition of growth at 30 µg/mL: 84.6%
[6]
  selectivity ratio: 7
[7]
  inhibition of growth at 3 µg/mL: 48.8%
[8]
  IC50: 2.82 µg/mL (≈ 6.71 µM)
  MIC90: 14 µg/mL (≈ 33.3 µM)
[9]
  MIC90: 12.3 µg/mL (≈ 29.3 µM)
[10]; MCF7 cells
  GI50: > 100 µg/mL
[10]; mcf7
  GI90: > 100 µg/mL
[11]
  selectivity ratio: 15
[12]
  selectivity ratio: 7
[13]
  inhibition of growth at 3 µg/mL: 52.1%
[14]
  inhibition of growth at 10 µg/mL: 71.1%
[15]
  inhibition of growth at 3 µg/mL: 44.9%
[16]
  inhibition of growth at 3 µg/mL: 48.7%
[17]
  selectivity ratio: 14
[18]
  inhibition of growth at 10 µg/mL: 66.8%
[19]
  IC50: 0.078 µg/mL (≈ 0.185 µM)
  MIC90: 6.87 µg/mL (≈ 16.3 µM)
[20]
  inhibition of growth at 10 µg/mL: 69.9%
[21]
  inhibition of growth at 10 µg/mL: 69.2%
[22]
  inhibition of growth at 30 µg/mL: 82.5%
[23]
  selectivity ratio: 15
[24]; THP1 cells
  GI50: > 100 µg/mL
[24]; thp-1
  GI90: > 100 µg/mL
[25]
  selectivity ratio: 7
[26]
  selectivity ratio: 14
[27]
  MIC: > 30 µg/mL
[28]
  selectivity ratio: 7
[29]
  IC50: 2.43 µg/mL (≈ 5.78 µM)
  MIC90: 13.5 µg/mL (≈ 32.1 µM)
[30]
  IC50: 0.075 µg/mL (≈ 0.178 µM)
  MIC90: 7.15 µg/mL (≈ 17 µM)
[31]
  MIC: > 30 µg/mL
[32]
  selectivity ratio: 14
[33]
  MIC90: 9.38 µg/mL (≈ 22.3 µM)
[34]
  MIC: > 30 µg/mL
[35]
  inhibition of growth at 30 µg/mL: 83.7%
[36]
  selectivity ratio: 15
[37]; HCT116 cells
  GI50: > 100 µg/mL
[37]; hct-116
  GI90: > 100 µg/mL
